Screens as filed in PubChem.
Sampled rows, rich in hits. Any-hit rate of the full collection: about 1%.
Thrombin inh: blocks human thrombin protease activity; P00734; alpha-thrombin, Boc-VPR-AMC fluorogenic substrate cleavage; inhibition, % at 5 µM; 220,000 compounds, 0.26% hits;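 active means inhibition at or above 40%; inactive means inhibition below 40%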;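 further: 0% = enzyme with no compound and 100% = wells without enzyme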
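Test system: human alpha-thrombin; medium: pH 7.5 Tris-saline with Tween 20; times: reaction at room temperature; signal: AMC fluorescence at 355 nm excitation and 460 nm emission; also added: Boc-VPR-AMC substrate, 15 µM final; dosing: one concentration per compound, 5 µM, with 0.2% DMSO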
FXIa inh 1536: blocks human coagulation factor XIa protease activity; inhibition, % at 5 µM; purified FXIa, Boc-Glu-Ala-Arg-AMC fluorogenic substrate; 220,000 compounds, 0.14% hits; P03951;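 active means inhibition of at least 40%; inactive means inhibition below 40%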;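 further: fluorescence of freed AMC excited at 355 nm; 0% = enzyme without compound and 100% = no enzyme blank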
FXIIa inh 1536: factor XIIa (human) inhibition; AID 800; inhibition, % at 5 µM; purified FXIIa, Boc-QGR-AMC fluorogenic substrate, 2 h; 220,000 compounds, 0.3% hits; in the data active means inhibition above about 40%;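 further: 0% = enzyme with no compound and 100% = blank without enzyme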
Target sequence (P00748 20-372 limits assumed): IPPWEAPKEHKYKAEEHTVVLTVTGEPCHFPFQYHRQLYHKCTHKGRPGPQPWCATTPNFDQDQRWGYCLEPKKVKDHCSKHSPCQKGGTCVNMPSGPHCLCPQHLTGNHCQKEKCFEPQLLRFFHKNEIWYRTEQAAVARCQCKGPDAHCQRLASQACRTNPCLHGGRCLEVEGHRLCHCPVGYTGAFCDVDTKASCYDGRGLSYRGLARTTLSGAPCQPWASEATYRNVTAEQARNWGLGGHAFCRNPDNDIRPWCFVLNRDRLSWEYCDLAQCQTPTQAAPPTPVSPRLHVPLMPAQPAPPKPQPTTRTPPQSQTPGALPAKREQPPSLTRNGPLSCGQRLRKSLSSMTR
Target sequence (P00748 373-615 limits assumed): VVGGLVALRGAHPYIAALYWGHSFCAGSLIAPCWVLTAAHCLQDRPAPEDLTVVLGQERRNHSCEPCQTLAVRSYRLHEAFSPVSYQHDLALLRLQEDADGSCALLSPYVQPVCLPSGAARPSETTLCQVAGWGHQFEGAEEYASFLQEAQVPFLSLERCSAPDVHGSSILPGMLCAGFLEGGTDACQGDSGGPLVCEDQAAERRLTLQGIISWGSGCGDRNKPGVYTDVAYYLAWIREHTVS
hK5 inh: blocks human kallikrein 5 protease activity | AID 873 | 210,000 compounds, 0.59% hits | recombinant hK5, fluorogenic AMC substrate cleavage | inhibition, % at 5 µM | Q9Y337;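 active means inhibition of 40% or more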;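 further: 0% = enzyme controls without compound and 100% = no-enzyme blanks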
The depositor's hits bear a star; · = not tested or not shown; ! = not active in a repeat.

SMILES	Thrombin inh	FXIa inh 1536	FXIIa inh 1536	hK5 inh
COc1ccccc1N1CCN(C(=O)CNC(=O)c2cn(-c3ccccc3OC)c(=O)c3ccccc23)CC1	101.1*	-0.8	9.3	2.1
COc1ccc(CCc2nc(C)ccc2O)cc1	24.1	3.6	10.2	44.0*!
CCOc1ccc(N(CC(=O)N/N=C/c2ccc(OC(C)C)cc2)S(C)(=O)=O)cc1	0.0	-0.4	6.2	-4.2
O=C(NCc1ccc2c(c1)OCO2)c1c[nH]c2ccc(S(=O)(=O)N3CCOCC3)cc2c1=O	54.9*	5.5	12.7	-11.6
O=C(NNc1cccc(Cl)n1)Nc1ccc(F)cc1	-3.8	-0.7	·	0.6
N=C(N)c1ccc(OCCCCCOc2ccc(C(=N)N)cc2)cc1	24.7	10.2	45.9*	-1.4
Cc1ccc(NC(=O)CN2C(=O)S/C(=C\C(=O)Nc3ccc(Cl)cc3)C2=O)cc1	9.8	3.8	3.8	45.1*
Oc1cccc(NC(=S)N=Nc2c(O)[nH]c3ccccc23)c1	15.7	21.3	24.0	78.4*
C/C(=N/Oc1nc(C)cc(C)n1)c1ccc(Br)cc1	10.5	1.4	12.5	41.2*
COc1cc(/C=N/n2cnnc2)ccc1OC(=O)c1cccnc1	-5.3	19.1	42.3*	-2.1
COc1ccccc1N1CCN(c2nc3ccccn3c(=O)c2C=O)CC1	3.9	-2.3	12.5	-0.7
Clc1ccc(-n2cc(COCc3ccccc3)nn2)cc1	-4.8	-1.1	6.6	45.8*
COc1ccccc1N1CCN(C2CCN(C(=O)COc3cccc(C)c3)CC2)CC1	-11.5	7.6	6.9	-17.6
CCOCC(=O)Nc1nc2ccc(C)cc2s1	-4.6	-4.3	-4.5	-25.8
Cc1cc2ncn(C(=O)c3ccc4c(c3)OCO4)c2cc1C	41.2*	17.8	-7.6	6.0
C=CCn1c(SCC(=O)Nc2cccnc2Cl)nnc1-c1ccc(Cl)cc1	-1.7	32.1	41.0*	-30.5
Cc1ccccc1OC1C(=O)N(Cc2ccc3c(c2)OCO3)C1c1sccc1C (stereo not given)	3.1	6.1	1.7	3.1
COC(=O)C1=C(C(=O)OC)[C@@H]2Nc3ccccc3[C@@]23C[C@@H](C(=O)OC)N(C(C)=O)C3=N1	-2.8	-0.1	4.7	-1.6
Cc1csc(=N)n1CC(=O)N1CCc2ccccc21	-1.9	3.4	5.9	-13.7
CC(C)C(NC(=O)CC12CC3CC(CC(C3)C1)C2)C(=O)O (stereo not given)	-0.3	15.1	46.7*	5.6
CC(O)C1CCC2C3CC[C@H]4CC(O)CCC4(C)C3CC3(OCCO3)C12C (stereo not given in full)	16.8	9.7	27.2	137.6*
CC(=O)Nc1ccc(C(=O)NNS(=O)(=O)c2ccc(C)cc2)cc1	2.9	10.0	13.3	-9.2
COc1ccc(-c2ccc(C#N)c(SCC(=O)NCCc3ccccc3)n2)cc1OC	56.0*	-16.6	-42.8	-18.1
COc1ccccc1NS(=O)(=O)c1cc(NC(=O)Nc2ccccc2)ccc1N1CCCCC1	18.6	11.8	21.9	52.8*
Cc1ccc(NC(=O)C2CCN(S(C)(=O)=O)CC2)cc1	9.2	13.2	25.8	49.0*
SMILES	Thrombin inh	FXIa inh 1536	FXIIa inh 1536	hK5 inh
CC(C)(CNS(C)(=O)=O)SCc1ccc(Cl)cc1	11.3	-5.2	-5.1	-8.0
COC(=O)c1ccc(CNCC(=O)Nc2ccc(C(=O)OC)cc2)cc1	-6.3	15.9	18.3	-14.5
COc1ccc(C2=NN(C(=O)CN3CCCCC3)C(c3ccc(C)cc3)C2)cc1 (stereo not given)	-0.3	-4.7	-4.2	-19.8
COCCNC(=O)Cn1nc(C(F)(F)F)cc1C	104.0*	12.6	11.2	44.1*
c1ccc(-n2nnnc2Cc2nnnn2-c2ccccc2)cc1	1.8	25.1	29.8	72.6*
CCc1nnc(NC(=O)CSc2ncc(-c3ccccc3)[nH]2)s1	12.1	10.2	-1.1	62.9*
O=C(c1ccc2c(=O)n3c(nc2c1)CCCCC3)N1CCN(Cc2ccccc2)CC1	-8.0	-6.8	-3.8	-13.9
CCC(C)[C@H](NC(=O)Nc1ccc(C(C)=O)cc1)C(=O)OC (stereo not given in full)	1.2	23.9	43.8*	2.0
C/C(=N/OC(=O)C1CC12CCC2)c1ccc(Br)cc1 (stereo not given)	4.1	2.6	12.1	-1.3
CCOC(=O)CSc1nnc(-c2ccc(OC)cc2)n1CC	37.7	19.2	26.3	77.5*
O=C(CSC1CC(=O)N(CCc2ccccc2)C1=O)Nc1ccc(Br)cc1 (stereo not given)	5.2	-1.8	16.7	42.4*
Cc1cc2nnn(-c3nnc(-c4ccccc4)c4ccccc34)c2cc1C	-0.9	1.9	11.0	-35.9
CN(C)S(=O)(=O)N1CCN(c2cccc(Cl)c2)CC1	25.4	-7.8	15.2	83.3*
O=C(CSc1nc2ccccc2[nH]1)Nc1nc(-c2ccc(Br)cc2)cs1	-8.6	-5.0	-2.4	-13.1
Cn1c(CN2CCCCC2)nc2cc(NS(=O)(=O)c3ccc(Cl)cc3)ccc21	75.9*	5.5	17.1	3.3
O=C(O)CCC(=O)c1ccc(-c2ccccc2)cc1	-1.4	-2.7	6.2	-13.9
O=C(Nc1ccc(N2CCN(C(=O)c3ccco3)CC2)c(Cl)c1)c1cc2ccccc2o1	1.9	-4.3	8.3	40.0*
COc1ccc(N(C(=O)c2ccco2)S(=O)(=O)c2ccc(F)cc2)cc1	42.4*	9.1	14.2	0.1
Cc1cc(F)ccc1S(=O)(=O)Nc1ccccc1C(=O)NCc1ccccn1	36.2	34.3	28.8	49.9*
Cc1cc(Cl)ccc1OC(C)C(=O)Nc1ccc([N+](=O)[O-])cn1 (stereo not given)	-4.6	-4.9	0.9	-21.5
O=C(Nc1ccc(Cl)cc1)Nc1ccccc1C(=O)NCc1ccco1	5.1	103.8*	30.9	51.1*
Cc1c(Cl)cccc1Nc1nc(N)nc(CN2CCc3ccccc3C2)n1	0.5	26.9	43.1*	-26.3
O=C1OCC2OC(O)C(O)C(O)C2OC(=O)c2cc(O)c(O)c(O)c2-c2c(O)c(O)c3oc(=O)c4c(c(O)c(O)c5oc(=O)c2c3c54)-c2c1cc(O)c(O)c2O (stereo not given)	-4.1	59.1*	-3.1	22.8
CC(=O)C1=C(O)C(=O)N(CCCn2ccnc2)C1c1ccc(C)cc1 (stereo not given)	1.0	-5.4	9.4	-14.8
C=CCOc1ccc(/C(O)=C2\C(=O)C(=O)N(CCCOC)C2c2ccncc2)cc1 (stereo not given)	41.3*	13.1	21.7	31.4
SMILES	Thrombin inh	FXIa inh 1536	FXIIa inh 1536	hK5 inh
CCC(=O)N1c2ccccc2NC2=C(C(=O)CCC2)C1c1ccc(N(C)C)cc1 (stereo not given)	13.9	4.8	8.9	43.2*
Cc1cccc(Nc2nc(N)nc(CCl)n2)c1C	13.7	2.9	7.3	0.9
O=[N+]([O-])c1ccc(Oc2ccc(Oc3ccc(C(F)(F)F)cn3)cc2)nc1	-7.4	-1.8	-0.3	-4.7
CCOc1ccc(N(C(C)=O)c2nc(C)cc(C)c2C#N)cc1	27.5	18.5	21.8	51.5*
Cc1ccc(Nc2nc(N)nc(CN3CCc4ccccc4C3)n2)cc1	6.9	1.5	11.8	-3.1
C=CCn1c(SCC(=O)Nc2c(C)cccc2C)nnc1-c1ccncc1	0.1	-2.7	1.5	7.4
CCOC(=O)Cc1nnc(Nc2ccc(C)cc2C)c2ccccc12	-7.7	2.8	5.0	-15.3
COc1ccc(CCN2C(=NC(=O)CCC(=O)O)SC3CS(=O)(=O)CC32)cc1OC (stereo not given)	-3.9	4.3	4.3	-22.0
